Blank lines part the entries; values can stand above or below the compound they belong to. The source made the active and inactive calls. No cut-off for these calls is given here.
Experiments:
[1] = Cytotoxicity against human paclitaxel-resistant A2780T cells after 48 hrs by MTT assay; type: functional, cell-based; settings: A2780/Taxol
Summary of the method: (§1)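 MTT viability assay. Cells were seeded and grown 24 h, then exposed 48 h to a range of concentrations of test agent in DMSO (0.1% final), with vehicle-matched DMSO controls. Medium was replaced by 0.5 mg/mL MTT in RPMI with 10% FBS for 2 h at 37 °C. Dye was solubilized and absorbance read. IC50 from dose–response curves, three independent experiments.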

[2] = system: A2780; assay: Cytotoxicity against human A2780 cells after 48 hrs by MTT assay; type: functional, cell-based; settings: A2780, 48 h; summary of the method: as §1
[3] = system: SK-OV-3; assay: Cytotoxicity against human SKOV3 cells after 48 hrs by MTT assay; type: functional, cell-based; settings: SK-OV-3, 48 h; summary of the method: as §1
[4] = molecular target: T1, Voltage-dependent T-type calcium channel subunit alpha-1G (Homo sapiens, UniProt O43497); assay: Inhibition of t-type Cav3.1 channel (unknown origin) expressed in HEK293 cells assessed as inhibition of 50 ms depolarizing voltage step-induced current at 1 uM by whole cell patch-clamp method relative to control; type: cell-based
[5] = molecular target: T1, Voltage-dependent T-type calcium channel subunit alpha-1G; assay: Inhibition of t-type Cav3.1 channel (unknown origin) expressed in HEK293 cells assessed as inhibition of 50 ms depolarizing voltage step-induced current by whole cell patch-clamp method; type: cell-based
[6] = Ratio of IC50 for mibefradil to compound IC50 for human paclitaxel-resistant A2780T cells; type: functional
[7] = system: A2780; assay: Induction of apoptosis in human A2780 cells assessed as cell shrinkage, membrane blebbing, chromatin condensation and apoptotic body formation at 6 uM after 24 hrs by DAPI staining; type: functional, cell-based
Summary of the method: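 A2780 cells exposed 24 h to 6 µM compound, then fixed, washed three times in PBS and stained 5 min with 0.1 µg/mL DAPI. Cells were washed, mounted in PBS with 10% glycerol and examined by fluorescence microscopy for shrinkage, blebbing, chromatin condensation and apoptotic bodies.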

[8] = Cell cycle arrest in human paclitaxel-resistant A2780T cells assessed as accumulation at sub-G1 phase after 24 hrs by FACS analysis; type: functional, cell-based; settings: A2780/Taxol, in the assay text read “G1 phase” for “sub-G1 phase”
Summary of the method: (§2)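 A2780 or paclitaxel-resistant A2780-T cells treated 24 h with compound at 0, 2, 4, 6 or 8 µM, depending on the series. Fixed cells were washed in PBS and stained 30 min in the dark with PI plus 100 µg/mL DNase-free RNase A. Phase distribution was read by flow cytometry. Means ± SD of three independent experiments; ANOVA with Dunnett's post-hoc test versus untreated control.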

[9] = system: A2780; assay: Cell cycle arrest in human A2780 cells assessed as accumulation at sub-G1 phase after 24 hrs by FACS analysis; type: functional, cell-based; settings: in the assay text read “G1 phase” for “sub-G1 phase”; summary of the method: as §2
[10] = system: Mus musculus; assay: Toxicity in BALB/c mouse assessed as mortality at 40 mg/kg, po for 2 weeks; type: organism-based; set-up: dose 40 mg/kg, route oral; settings: in vivo, 336 h
[11] = system: A2780; assay: Cell cycle arrest in human A2780 cells assessed as accumulation at G2/M phase at 6 uM after 24 hrs by FACS analysis; type: functional; summary of the method: as §2
[12] = system: A2780; assay: Cell cycle arrest in human A2780 cells assessed as accumulation at S phase at 6 uM after 24 hrs by FACS analysis; type: functional; summary of the method: as §2
[13] = system: A2780; assay: Cell cycle arrest in human A2780 cells assessed as accumulation at sub-G1 phase at 6 uM after 24 hrs by FACS analysis; type: functional; summary of the method: as §2
[14] = system: A2780; assay: Cell cycle arrest in human A2780 cells assessed as accumulation at G0/G1 phase at 6 uM after 24 hrs by FACS analysis; type: functional; summary of the method: as §2
[15] = system: HEK293; assay: Cytotoxicity against human HEK293 cells after 48 hrs by MTT assay; type: cell-based; settings: HEK293, 48 h; summary of the method: as §1
[16] = Cell cycle arrest in human paclitaxel-resistant A2780T cells assessed as accumulation at sub-G1 phase at 8 uM after 24 hrs by FACS analysis; type: functional, cell-based; settings: A2780/Taxol; summary of the method: as §2
[17] = system: A2780; assay: Cell cycle arrest in human A2780 cells assessed as accumulation at sub-G1 phase at 2 to 4 uM after 24 hrs by FACS analysis; type: functional; summary of the method: as §2
[18] = Cell cycle arrest in human paclitaxel-resistant A2780T cells assessed as accumulation at sub-G1 phase at 2 to 4 uM after 24 hrs by FACS analysis; type: functional, cell-based; settings: A2780/Taxol; summary of the method: as §2
[19] = system: A2780; assay: Cell cycle arrest in human A2780 cells assessed as accumulation at sub-G1 phase at 8 uM after 24 hrs by FACS analysis (reference value: 3.1%); type: functional; summary of the method: as §2

T1 sequence (O43497 whole entry): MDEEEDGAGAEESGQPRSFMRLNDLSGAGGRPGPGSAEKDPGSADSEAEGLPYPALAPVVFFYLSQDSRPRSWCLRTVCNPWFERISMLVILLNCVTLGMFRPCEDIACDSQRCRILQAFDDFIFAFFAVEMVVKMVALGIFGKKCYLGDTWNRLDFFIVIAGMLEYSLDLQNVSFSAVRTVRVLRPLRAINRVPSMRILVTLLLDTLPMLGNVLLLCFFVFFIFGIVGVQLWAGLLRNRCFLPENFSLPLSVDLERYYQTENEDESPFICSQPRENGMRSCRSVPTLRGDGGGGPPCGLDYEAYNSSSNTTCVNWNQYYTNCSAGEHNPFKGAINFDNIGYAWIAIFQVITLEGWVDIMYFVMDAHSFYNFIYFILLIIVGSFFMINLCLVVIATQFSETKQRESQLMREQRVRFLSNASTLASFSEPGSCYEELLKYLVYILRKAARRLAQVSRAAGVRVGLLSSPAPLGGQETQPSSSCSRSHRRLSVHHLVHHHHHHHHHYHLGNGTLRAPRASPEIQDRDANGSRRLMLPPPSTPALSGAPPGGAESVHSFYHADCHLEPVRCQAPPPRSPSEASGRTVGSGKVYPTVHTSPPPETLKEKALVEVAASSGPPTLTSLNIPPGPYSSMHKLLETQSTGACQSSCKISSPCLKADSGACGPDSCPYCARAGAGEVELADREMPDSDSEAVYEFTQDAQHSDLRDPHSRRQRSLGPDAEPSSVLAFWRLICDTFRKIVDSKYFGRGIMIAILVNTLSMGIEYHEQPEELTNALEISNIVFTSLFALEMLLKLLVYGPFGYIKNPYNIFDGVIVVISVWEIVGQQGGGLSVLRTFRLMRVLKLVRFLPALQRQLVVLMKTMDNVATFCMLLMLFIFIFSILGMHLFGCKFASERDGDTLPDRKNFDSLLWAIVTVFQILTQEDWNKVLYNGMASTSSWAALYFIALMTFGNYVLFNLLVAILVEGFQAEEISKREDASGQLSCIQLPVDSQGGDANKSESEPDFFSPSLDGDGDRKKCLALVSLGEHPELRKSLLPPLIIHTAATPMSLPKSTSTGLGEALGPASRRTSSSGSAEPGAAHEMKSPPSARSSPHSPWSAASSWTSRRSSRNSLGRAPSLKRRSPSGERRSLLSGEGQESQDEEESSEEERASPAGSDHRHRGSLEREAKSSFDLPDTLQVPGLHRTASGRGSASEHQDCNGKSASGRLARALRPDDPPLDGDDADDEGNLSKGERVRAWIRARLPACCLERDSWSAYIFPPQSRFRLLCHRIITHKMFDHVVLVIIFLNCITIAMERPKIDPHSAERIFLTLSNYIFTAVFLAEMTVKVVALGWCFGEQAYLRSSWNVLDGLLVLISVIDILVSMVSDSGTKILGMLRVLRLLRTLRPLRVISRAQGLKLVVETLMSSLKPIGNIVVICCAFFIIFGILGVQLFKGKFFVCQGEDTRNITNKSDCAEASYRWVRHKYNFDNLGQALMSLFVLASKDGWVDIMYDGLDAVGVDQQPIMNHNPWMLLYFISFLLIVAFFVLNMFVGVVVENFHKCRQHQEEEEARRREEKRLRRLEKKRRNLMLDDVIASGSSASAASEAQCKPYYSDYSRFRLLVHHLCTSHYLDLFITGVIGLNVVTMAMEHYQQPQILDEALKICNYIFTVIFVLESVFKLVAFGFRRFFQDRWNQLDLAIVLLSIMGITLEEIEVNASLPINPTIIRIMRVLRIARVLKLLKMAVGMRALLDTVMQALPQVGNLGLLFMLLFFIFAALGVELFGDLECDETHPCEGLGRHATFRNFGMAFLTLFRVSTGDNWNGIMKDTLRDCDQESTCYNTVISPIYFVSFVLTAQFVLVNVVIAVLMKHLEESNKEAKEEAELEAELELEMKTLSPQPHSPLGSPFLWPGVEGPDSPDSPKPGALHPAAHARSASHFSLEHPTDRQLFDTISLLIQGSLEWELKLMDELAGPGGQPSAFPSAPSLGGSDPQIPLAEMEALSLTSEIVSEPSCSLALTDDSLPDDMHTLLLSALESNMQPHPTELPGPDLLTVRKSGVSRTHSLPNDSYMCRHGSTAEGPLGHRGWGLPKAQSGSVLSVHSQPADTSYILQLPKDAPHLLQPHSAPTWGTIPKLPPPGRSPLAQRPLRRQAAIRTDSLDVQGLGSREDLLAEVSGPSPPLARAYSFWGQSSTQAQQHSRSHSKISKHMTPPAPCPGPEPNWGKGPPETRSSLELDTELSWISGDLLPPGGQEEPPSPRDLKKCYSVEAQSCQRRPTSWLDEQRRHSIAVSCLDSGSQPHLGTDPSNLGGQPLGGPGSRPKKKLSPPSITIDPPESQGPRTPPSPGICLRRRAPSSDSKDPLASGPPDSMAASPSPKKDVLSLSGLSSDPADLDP

inhibition [4]: 43.9%
Compound: CN(C)CCN1CCN(C2=Nc3ccccc3C(CC(=O)NCc3ccccn3)N2c2ccc(-c3ccccc3)cc2)CC1 (stereo not given)
IC50 [1]: > 5 µM
IC50 [2]: 4.86 µM
IC50 [3]: 5.08 µM

inhibition [4]: 32.3%
Compound: CN(C)CCN1CCN(C2=Nc3ccccc3C(CC(=O)NCc3ccccc3)N2c2ccc(-c3ccccn3)cc2)CC1 (stereo not given)
IC50 [1]: > 5 µM
IC50 [2]: > 5 µM

inhibition [4]: 46.8%
Compound: CN(C)CCN1CCN(C2=Nc3ccccc3C(CC(=O)NCc3ccccc3)N2c2ccc(-c3ccccc3)cc2)CC1 (stereo not given)
IC50 [1]: 2.39 µM
IC50 [2]: 1.39 µM
IC50 [3]: 1.97 µM

inhibition [4]: 29.1%
Compound: CN(C)CCN1CCN(C2=Nc3ccccc3C(CC(=O)NCc3ccncc3)N2c2ccc(-c3ccccc3)cc2)CC1 (stereo not given)
IC50 [1]: > 5 µM
IC50 [2]: > 5 µM
IC50 [3]: 11.7 µM

The remaining lines, values behind:

Compound: COCC(=O)O[C@]1(CCN(C)CCCc2nc3ccccc3[nH]2)CCc2cc(F)ccc2[C@@H]1C(C)C [MIBEFRADIL]
IC50 [1]: 35.3 µM
IC50 [2]: 24.2 µM
IC50 [3]: 20.5 µM
inhibition [4]: 55.1%

Compound: COc1ccc(CNC(=O)CC2c3ccccc3N=C(N(C)CCCCCN(C)C)N2c2ccc(-c3ccccc3)cc2)cc1 (stereo not given)
IC50 [1]: 2.52 µM
IC50 [2]: 1.38 µM
IC50 [3]: 4.46 µM
IC50 [5]: 0.39 µM
inhibition [4]: 68.2%

Compound: Cc1ccc(CNC(=O)CC2c3ccccc3N=C(N3CCN(CCN(C)C)CC3)N2c2ccc(-c3ccccc3)cc2)cc1 (stereo not given)
IC50 [1]: 3.52 µM
IC50 [2]: 1.6 µM
IC50 [3]: 2.33 µM
IC50 [5]: 0.46 µM
inhibition [4]: 57.8%

Compound: CN(C)CCCCN(C)C1=Nc2ccccc2C(CC(=O)NCc2ccccc2)N1c1ccc(-c2ccccc2)cc1 (stereo not given)
IC50 [1]: 3.97 µM
IC50 [2]: 1.65 µM
IC50 [3]: 9.78 µM
IC50 [5]: 0.31 µM
inhibition [4]: 81.7%

Compound: CN(C)CCCCCCN(C)C1=Nc2ccccc2C(CC(=O)NCc2ccccc2)N1c1ccc(-c2ccccc2)cc1 (stereo not given)
Ratio IC50 [6]: 20
IC50 [1]: 1.74 µM
IC50 [2]: 1.19 µM
IC50 [3]: 5.78 µM
IC50 [5]: 0.55 µM
inhibition [4]: 66.7%

Compound: CN(C)CCCCCN(C)C1=Nc2ccccc2C(CC(=O)NCc2ccccc2)N1c1ccc(-c2ccccn2)cc1 (stereo not given)
IC50 [1]: > 5 µM
IC50 [3]: 2.41 µM
inhibition [4]: 30.9%

Compound: COc1ccc(CNC(=O)CC2c3ccccc3N=C(N3CCN(CCN(C)C)CC3)N2c2ccc(-c3ccccc3)cc2)cc1 (stereo not given)
Activity [7]: Active
Activity [8]: Dose-dependent effect
Activity [9]: Dose-dependent effect
Activity [10]: Non-toxic
Activity [11]: 7.3%
Activity [12]: 7.3%
Activity [13]: 21.6%
Activity [14]: 63.8%
IC50 [15]: 9.28 µM
IC50 [1]: 3.82 µM
IC50 [2]: 1.44 µM
IC50 [3]: 2.47 µM
IC50 [5]: 0.31 µM
inhibition [4]: 75.9%

Compound: CN(C)CCN1CCN(C2=Nc3ccccc3C(CC(=O)NCc3ccc(F)cc3)N2c2ccc(-c3ccccc3)cc2)CC1 (stereo not given)
Activity [7]: Active
Activity [8]: Dose-dependent effect
Activity [9]: Dose-dependent effect
Activity [10]: Non-toxic
Activity [11]: 8.1%
Activity [12]: 7.1%
Activity [13]: 18.1%
Activity [14]: 66.7%
IC50 [15]: 10 µM
IC50 [1]: 4 µM
IC50 [2]: 1.6 µM
IC50 [3]: 3.09 µM
IC50 [5]: 0.32 µM
inhibition [4]: 81%

Compound: CN(C)CCCCCN(C)C1=Nc2ccccc2C(CC(=O)NCc2ccccc2)N1c1ccc(-c2ccccc2)cc1 (stereo not given)
Ratio IC50 [6]: 20
Activity [16]: 95.4%
Activity [17]: 61.4%
Activity [18]: 14.7%
Activity [11]: 5.3%
Activity [19]: 71.4%
Activity [12]: 5.8%
Activity [13]: 63.3%
Activity [14]: 25.6%
IC50 [1]: 1.6 µM
IC50 [2]: 1.06 µM
IC50 [3]: 2.47 µM
IC50 [5]: 0.26 µM
inhibition [4]: 76.6%
